This note sets out measurements from article PMC6682128 (ACS Omega, 2019).

The nature of data set [1]: Cytotoxicity assay. The format is cell-based. Particulars: human. The method in brief:
(§1)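 Replicon cells (Huh5-2, Huh7.5-3a or Huh7.5-4a) were seeded at 10^4 per well and grown 24 h in complete DMEM. They were then exposed for three days to serial dilutions of test compound or DMSO solvent. Lysates were assayed for ATP by chemiluminescence, normalised to Bradford total protein. CC50 was obtained by nonlinear regression against log concentration.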

The nature of data set [2]: Cytotoxicity assay. It counts as cell-based. As to conditions: human, Huh7.5-3a (S52) replicon cells. The method, boiled down: as §1
In general terms: Replicon systems follow genome replication, usually without infectious particles.

In data set [3] the test system is Huh7.5-4a (ED43) replicon cells. In words: Cytotoxicity assay. It counts as cell-based, human. Particulars: ATP levels. The method in brief:
as §1

The subject of data set [4] is HCV genotype 1b (+) strand RNA. The data set can be described thus: HCV RNA quantification by RT-qPCR in Huh5-2 replicon cells. It counts as cell-based, Hepatitis C virus. As to conditions: 0.05 nM compound, Huh5-2 cells, normalized to YWHAZ. (In general: In qPCR the cycle at which signal appears reflects the starting amount.)
In a further data set the test system is HCV NS5A (Con1). The format is cell-based, Hepatitis C virus. Particulars: Huh5-2 cells; for cell viability (nuclei staining with propidium iodide): 0.5 and 0.05 nM; for NS5A protein levels by indirect immunofluorescence: highest compound concentration used (0.5 nM).
The subject of data set [5] is HCV genotype 1b (strain Con1) replicon. The data set can be described thus: HCV genotype 1b replicon luciferase assay in Huh5-2 cells. Particulars: EC50 comparison. The format is cell-based, Hepatitis C virus.

On to `CCOC(=O)N[C@@H](CC(C)C)C(=O)N1CCC[C@H]1C(=O)Nc1cccc(C#CC#Cc2cccc(NC(=O)[C@@H]3CCCN3C(=O)[C@H](CC(C)C)NC(=O)OCC)c2)c1` [2f, Diethyl((2S,2′S)-((2S,2′S)-(((buta-1,3-diyne-1,4-diylbis(3,1-phenylene))bis(azanediyl))bis(carbonyl))bis(pyrrolidine-2,1-diyl))bis(4-methyl-1-oxopentane-1,2-diyl))dicarbamate], for which the half-maximal cytotoxic concentration (CC50) (usually the concentration at which the toxic effect on the cells reaches its halfway point) at 3 days in the data set “Cytotoxicity assay [1]” is > 200 µM. For the same molecule, the CC50 at 3 days in the data set “Cytotoxicity assay [2]” is > 200 µM. Further, the “CC50, genotype 4a (ED43)” value in data set [3] is >200 000 nM. Further, the “HCV RNA replication reduced to (relative to control)” value in data set [4] is reported as ~90%. In the data set with HCV NS5A (Con1), the “cell viability (nuclei staining with propidium iodide)” value is recorded as “not affected” and the “NS5A protein levels by indirect immunofluorescence” value is given as “almost undetectable levels”.
Consider `COC(=O)N[C@H](CC(C)C)C(=O)N1CCC[C@H]1C(=O)Nc1cccc(C#CC#Cc2cccc(NC(=O)[C@@H]3CCCN3C(=O)[C@@H](CC(C)C)NC(=O)OC)c2)c1` [2p, Dimethyl((2R,2′R)-((2S,2′S)-(((buta-1,3-diyne-1,4-diylbis(3,1-phenylene))bis(azanediyl))bis(carbonyl))bis(pyrrolidine-2,1-diyl))bis(4-methyl-1-oxopentane-1,2-diyl))dicarbamate], for which the “fold more active than 2o” value in data set [5] is recorded as “about 3 × 10^5 fold”. Also, the CC50 at 3 days in “Cytotoxicity assay [1]” and in “Cytotoxicity assay [2]” was > 200 µM each time. Moreover, the “CC50, genotype 4a (ED43)” value in data set [3] was >200 000 nM.
As to `CC(C)[C@H](NC(=O)OCc1ccccc1)C(=O)N1CCC[C@H]1C(=O)Nc1cccc(C#CC#Cc2cccc(NC(=O)[C@@H]3CCCN3C(=O)[C@@H](NC(=O)OCc3ccccc3)C(C)C)c2)c1` [2e, Dibenzyl((2S,2′S)-((2S,2′S)-(((buta-1,3-diyne-1,4-diylbis(3,1-phenylene))bis(azanediyl))bis(carbonyl))bis(pyrrolidine-2,1-diyl))bis(3-methyl-1-oxobutane-1,2-diyl))dicarbamate], the “fold less active than 2b” value in data set [5] stood at 22 fold. Besides, the CC50 at 3 days in “Cytotoxicity assay [1]” is > 10 µM.
Consider `CCOC(=O)N[C@@H](C(=O)N1CCC[C@H]1C(=O)Nc1cccc(C#CC#Cc2cccc(NC(=O)[C@@H]3CCCN3C(=O)[C@H](NC(=O)OCC)C(C)C)c2)c1)C(C)C` [2n, Diethyl((2R,2′R)-((2S,2′S)-(((buta-1,3-diyne-1,4-diylbis(3,1-phenylene))bis(azanediyl))bis(carbonyl))bis(pyrrolidine-2,1-diyl))bis(3-methyl-1-oxobutane-1,2-diyl))dicarbamate], for which the “fold more active than 2b” value in data set [5] was “about 6 fold”. Also, the half-maximal cytotoxic concentration (CC50) at 3 days in “Cytotoxicity assay [1]” is > 20 µM.
As for `COC(=O)N[C@H](C(=O)N1CCC[C@H]1C(=O)Nc1cccc(C#CC#Cc2cccc(NC(=O)[C@@H]3CCCN3C(=O)[C@@H](NC(=O)OC)C(C)C)c2)c1)C(C)C` [2a, Dimethyl((2S,2′S)-((2S,2′S)-(((buta-1,3-diyne-1,4-diylbis(3,1-phenylene))bis(azanediyl))bis(carbonyl))bis(pyrrolidine-2,1-diyl))bis(3-methyl-1-oxobutane-1,2-diyl))dicarbamate], the CC50 at 3 days in the data set “Cytotoxicity assay [1]” and in the data set “Cytotoxicity assay [2]” was > 200 µM in each case. The “CC50, genotype 4a (ED43)” value in data set [3] is recorded as >200 000 nM.
With `CCOC(=O)N[C@H](CC(C)C)C(=O)N1CCC[C@H]1C(=O)Nc1cccc(C#CC#Cc2cccc(NC(=O)[C@@H]3CCCN3C(=O)[C@@H](CC(C)C)NC(=O)OCC)c2)c1` [2q, Diethyl((2R,2′R)-((2S,2′S)-(((buta-1,3-diyne-1,4-diylbis(3,1-phenylene))bis(azanediyl))bis(carbonyl))bis(pyrrolidine-2,1-diyl))bis(4-methyl-1-oxopentane-1,2-diyl))dicarbamate], the CC50 at 3 days in the data set “Cytotoxicity assay [1]” is > 200 µM. Besides, the CC50 at 3 days in the data set “Cytotoxicity assay [2]” is > 200 µM. Moreover, in data set [3], the “CC50, genotype 4a (ED43)” value is reported as >200 000 nM. Also, in data set [4], the “HCV RNA replication reduced to (relative to control)” value was 56%. Also, in the data set with HCV NS5A (Con1), the “cell viability (nuclei staining with propidium iodide)” value is given as “not affected” and the “NS5A protein levels by indirect immunofluorescence” value was “almost undetectable levels”.
Regarding `CCOC(=O)N[C@@H](CC(C)C)C(=O)N1CCC[C@H]1C(=O)Nc1ccc(C#CC#Cc2ccc(NC(=O)[C@@H]3CCCN3C(=O)[C@H](CC(C)C)NC(=O)OCC)cc2)cc1` [1f, Diethyl((2S,2′S)-((2S,2′S)-(((buta-1,3-diyne-1,4-diylbis(4,1-phenylene))bis(azanediyl))bis(carbonyl))bis(pyrrolidine-2,1-diyl))bis(4-methyl-1-oxopentane-1,2-diyl))dicarbamate], the 50% cytotoxic concentration (CC50) at 3 days in “Cytotoxicity assay [1]” is > 10 µM.
Take `CCCCOC(=O)N[C@H](C(=O)N1CCC[C@H]1C(=O)Nc1cccc(C#CC#Cc2cccc(NC(=O)[C@@H]3CCCN3C(=O)[C@@H](NC(=O)OCCCC)[C@@H](C)CC)c2)c1)[C@H](C)CC` [2i, Butyl((2S,3S)-1-((S)-2-((3-((3-((S)-1-((butoxycarbonyl)-L-alloisoleucyl)pyrrolidine-2-carboxamido)phenyl)buta-1,3-diyn-1-yl)phenyl)carbamoyl)pyrrolidin-1-yl)-3-methyl-1-oxopentan-2-yl)carbamate]: in the data set “Cytotoxicity assay [1]”, the CC50 at 3 days was > 10 µM.
The same measure, in the same setting: under `CCOC(=O)N[C@H](C(=O)N1CCC[C@@H]1C(=O)Nc1ccc(C#CC#Cc2ccc(NC(=O)[C@H]3CCCN3C(=O)[C@@H](NC(=O)OCC)C(C)C)cc2)cc1)C(C)C` [1j, Diethyl((2S,2′S)-((2R,2′R)-(((buta-1,3-diyne-1,4-diylbis(4,1-phenylene))bis(azanediyl))bis(carbonyl))bis(pyrrolidine-2,1-diyl))bis(3-methyl-1-oxobutane-1,2-diyl))dicarbamate] stands > 10 µM.
Consider `CCOC(=O)N[C@H](C(=O)N1CCC[C@H]1C(=O)Nc1ccc(C#CC#Cc2ccc(NC(=O)[C@@H]3CCCN3C(=O)[C@@H](NC(=O)OCC)C(C)C)cc2)cc1)C(C)C` [1b, Diethyl((2S,2′S)-((2S,2′S)-(((buta-1,3-diyne-1,4-diylbis(4,1-phenylene))bis(azanediyl))bis(carbonyl))bis(pyrrolidine-2,1-diyl))bis(3-methyl-1-oxobutane-1,2-diyl))dicarbamate], for which, in data set [5], the “fold more active than compound 1n” value came out at 3 fold. This molecule yielded a CC50 at 3 days in the data set “Cytotoxicity assay [1]” of 2.58 µM.
In the case of `COC(=O)N[C@H](C(=O)N1CCC[C@H]1c1nc(-c2ccc(-c3ccc(-c4c[nH]c([C@@H]5CCCN5C(=O)[C@@H](NC(=O)OC)C(C)C)n4)cc3)cc2)c[nH]1)C(C)C` [daclatasvir, reference compound], the CC50 at 3 days in the data set “Cytotoxicity assay [1]” and in “Cytotoxicity assay [2]” was 17.7 µM each time. In data set [3], the “CC50, genotype 4a (ED43)” value is recorded as 17 700 nM.
Regarding `CC(C)[C@H](NC(=O)OCc1ccccc1)C(=O)N1CCC[C@H]1C(=O)Nc1ccc(C#CC#Cc2ccc(NC(=O)[C@@H]3CCCN3C(=O)[C@@H](NC(=O)OCc3ccccc3)C(C)C)cc2)cc1` [1e, Dibenzyl((2S,2′S)-((2S,2′S)-(((buta-1,3-diyne-1,4-diylbis(4,1-phenylene))bis(azanediyl))bis(carbonyl))bis(pyrrolidine-2,1-diyl))bis(3-methyl-1-oxobutane-1,2-diyl))dicarbamate], the “fold less active than compound 1b” value in data set [5] was found to be 28 fold. The CC50 at 3 days in the data set “Cytotoxicity assay [1]” was > 20 µM.
For `CCOC(=O)N[C@@H](CC(C)C)C(=O)N1CCC[C@@H]1C(=O)Nc1cccc(C#CC#Cc2cccc(NC(=O)[C@H]3CCCN3C(=O)[C@H](CC(C)C)NC(=O)OCC)c2)c1` [2l, Diethyl((2S,2′S)-((2R,2′R)-(((buta-1,3-diyne-1,4-diylbis(3,1-phenylene))bis(azanediyl))bis(carbonyl))bis(pyrrolidine-2,1-diyl))bis(4-methyl-1-oxopentane-1,2-diyl))dicarbamate], the CC50 at 3 days in “Cytotoxicity assay [1]” is > 10 µM.
Still for that read-out and setting: the same measure for `COC(=O)N[C@H](C(=O)N1CCC[C@H]1C(=O)Nc1ccc(C#CC#Cc2ccc(NC(=O)[C@@H]3CCCN3C(=O)[C@@H](NC(=O)OC)C(C)C)cc2)cc1)C(C)C` [1a, Dimethyl((2S,2′S)-((2S,2′S)-(((buta-1,3-diyne-1,4-diylbis(4,1-phenylene))bis(azanediyl))bis(carbonyl))bis(pyrrolidine-2,1-diyl))bis(3-methyl-1-oxobutane-1,2-diyl))dicarbamate]: 11 µM.
